Source: PubChem BioAssay (several laboratories)
Most compounds without a hit are left out; they make up all but 0.91% or so of the library.
PMI act – activators of human PMI, primary screen, biochemical, fluorescence intensity, near-Km mannose 6-phosphate; AID 1214, 2008; activation factor at 20 µM; purified human PMI, coupled resazurin fluorescence, 20 min; stronger effect = higher value; 1 = vehicle control, 0 substrate-free wells; Mannose-6-phosphate isomerase (Homo sapiens), P34949; hit rate 0.005% among 190,000;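 active = activation factor of 2 or more at 20 µM, relative to plate controls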
Target sequence (P34949 whole entry, looked up): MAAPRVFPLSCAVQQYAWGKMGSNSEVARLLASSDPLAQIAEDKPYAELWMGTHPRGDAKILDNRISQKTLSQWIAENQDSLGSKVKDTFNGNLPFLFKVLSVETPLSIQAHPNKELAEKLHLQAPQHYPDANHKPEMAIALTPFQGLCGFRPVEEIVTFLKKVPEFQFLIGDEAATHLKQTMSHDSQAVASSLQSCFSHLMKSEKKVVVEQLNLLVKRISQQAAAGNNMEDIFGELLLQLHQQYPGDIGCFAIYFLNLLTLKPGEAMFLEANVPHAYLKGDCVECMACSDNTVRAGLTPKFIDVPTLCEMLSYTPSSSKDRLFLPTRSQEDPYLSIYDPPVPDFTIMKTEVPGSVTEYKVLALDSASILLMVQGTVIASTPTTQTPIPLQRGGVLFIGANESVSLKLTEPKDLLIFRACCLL
p97 ATPase inh – inhibitors of human p97 ATPase, primary screen, biochemical | inhibition, % at 8 µM | recombinant p97 ATPase, Kinase-Glo ATP luminescence, 3 h | hit rate 0.42% among 220,000 | Transitional endoplasmic reticulum ATPase (Homo sapiens), P55072; in the data active = inhibition above about 15%;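 note: 0% = DMSO vehicle and 100% = wells lacking enzyme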
PMI act satM6P – human PMI activators, high substrate, primary screen, biochemical, fluorescence intensity, near-saturating mannose 6-phosphate; Mannose-6-phosphate isomerase (Homo sapiens), P34949; coupled PMI enzyme assay, resazurin fluorescence, 20 min; stronger effect = higher value; 1 = untreated enzyme, 0 = substrate-free blank; activation factor at 20 µM; hit rate 0.34% among 190,000; AID 1216, 2008;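 active = activation factor of 2 or more at 20 µM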
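Test system – human PMI in coupled enzyme assay · Timing – 20 min incubation at room temperature · Detection – Diaphorase-driven resazurin-to-resorufin fluorescence, excitation 544, emission 590 nm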
G6PDH counter – L. mesenteroides G6PDH inhibitors, counter-screen for G6PDH-coupled screening assays, biochemical, Leuconostoc mesenteroides enzyme; inhibition, % at 5 µM; hit rate 0.12% among 200,000; glucose-6-phosphate dehydrogenase [Leuconostoc mesenteroides]; Purified L. mesenteroides G6PDH, diaphorase/resazurin coupled fluorescence, 45 min; in the data active = inhibition above about 50%
Tb hexokinase – Trypanosoma brucei hexokinase 1 inhibitors, primary screen, biochemical, G6PDH-coupled NADH absorbance, MLSCN library | hexokinase 1 [Trypanosoma brucei] | recombinant TbHK1, G6PDH-coupled NADH A340 | inhibition, % at 10 µM | hit rate 0.11% among 220,000;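 active = inhibition of 50% or more in the single-dose primary screen; inactive = inhibition below 50%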
Redox H2O2 prof – compounds producing H2O2 with reducing agent – biochemical, NIH compound library profiling, artefact control for MLSCN library redox annotation, primary screen; DTT-dependent redox cycling H2O2, phenol red/HRP absorbance; 100% = 100 µM peroxide control, 0% = buffer; AID 878, 2007; activation, % at 10 µM; hit rate 0.03% among 200,000;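 active = activation of at least 50% relative to the plate's high and low controls in the primary single-dose screen; inactive = activation below 50%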;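 note: compound incubated with DTT at 0.8 mM final as the reducing agent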
p97 confirm – p97 ATPase inhibitors, retest, confirmation, biochemical. hit rate 44% among 760. inhibition, % at 8 µM. recombinant p97 ATPase, Kinase-Glo ATP luminescence. shares compounds with p97 ATPase inh;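 active = percent inhibition of p97 ATPase above a set limit, the primary screen's mean plus 3 SD, cut at about 15% in these data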;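 note: 0% = DMSO wells and 100% = wells lacking p97 protein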
* marks the source's active call; other numbers are inactive results; . = no result shown.

SMILES	PMI act	p97 ATPase inh	PMI act satM6P	G6PDH counter	Tb hexokinase	Redox H2O2 prof	p97 confirm
COc1ccc(NC(=S)Nc2ccc3nsnc3c2)cc1	0.4	38*	0.5	57*	-9	1	19*
N#C/C(=C(/O)CCl)c1nc2ccccc2[nH]1	1.1	38*	0.7	-6	-1	-1	30*
Cc1csc2c(=O)sc(NC(=O)c3cccs3)nc12	.	34*	.	.	-16	.	28*
CC[N+](C)(C)CCN(Cc1ccc(Cl)cc1)c1ccccn1	1	15*	1	9	-4	0	3
O=C(O)c1ccc2nc(-c3ccco3)c(-c3ccco3)nc2c1	1.3	26*	0.9	43	-18	0	1
Cc1ccc(S(=O)(=O)Nc2ccccc2/C=N/c2nc3ccccc3n2C)cc1	1	-6	0.8	22	-12	0	.
Nc1ncnc2c1nc(SCCO)n2Cc1ccccc1	1.2	3	1.1	7	1	0	.
COc1ccc2ccc3c(c2c1)N=CC1(O3)N(C)c2ccccc2C1(C)C (stereo not given)	0.7	16*	0.4	25	-11	2	8
CCc1cccc(CC)c1NC(=O)CN1C2CCCC1CC(NC(=O)Nc1cccc(OC)c1)C2 (stereo not given)	0.8	-1	0.8	16	4	0	.
Cc1[nH][nH]c(=O)c1C(c1ccc(-c2cccc(Cl)c2)o1)c1c(C)[nH][nH]c1=O	.	36*	.	.	-6	.	34*
Cc1c(C(=O)OCC(=O)Nc2ccc(S(N)(=O)=O)cc2)oc2c1ccc1ccccc12	1	16*	0.9	1	5	0	8
Cc1cc(/C=N/NC(N)=S)c(O)c(/C=N/NC(N)=S)c1	.	19*	.	.	-6	.	20*
CC/C(=N/Nc1cccc(Cl)c1)c1cnnc(SC)n1	1.1	1	1.1	7	-5	2	.
CCN(CC)c1ccc(/C=N/NS(=O)(=O)c2ccc(C)c([N+](=O)[O-])c2)cc1	1.1	-3	1.4	-11	-8	0	.
O=C(c1ccccc1)c1coc2ccc(O)c(Cl)c12	1	4	1.1	12	5	2	.
Oc1ccc(/C=N/NC(=S)Nc2cccnc2)c(O)c1O	.	20*	.	.	43	.	20*
CCn1c(Cc2ccccc2)nnc1SCC(=O)Nc1ccccc1O	1	1	1.1	11	0	0	.
CC(C)c1ccc2c(c1)CCC1C(C)(CN)CCCC21C (stereo not given)	.	22*	.	.	15	.	14
S=C(Nc1ccc(Cl)c(Cl)c1)NC1CCCCC1	0.9	2	0.9	-9	-7	-4	.
NC(=O)c1ccc(OCC(F)(F)F)nc1	.	-3	.	.	3	.	.
CC(=O)Oc1cc2cccc(OC(C)=O)c(=O)c2c(OC(C)=O)c1OC(C)=O	1	29*	1	12	-3	-1	4
CN1C(=O)C2(c3ccccc31)C1CCCC=C1C(C#N)=C(N)C2(C#N)C#N (stereo not given)	0.8	17*	0.9	12	-4	3	13
Cc1cc(C(=O)N/N=C/c2cc(Br)ccc2OC(=O)c2ccccc2Cl)n[nH]1	1	18*	1	17	-6	0	35*
CNc1nnc(Sc2ncccc2[N+](=O)[O-])s1	.	5	.	.	-23	.	.
Cc1cc(NC(=O)c2ccc([N+](=O)[O-])cc2)n(C)n1	.	0	.	.	-9	.	.
SMILES	PMI act	p97 ATPase inh	PMI act satM6P	G6PDH counter	Tb hexokinase	Redox H2O2 prof	p97 confirm
COc1ccccc1/C=C/C(=O)Oc1cccc2cccnc12	0.9	5	0.7	16	-6	-1	.
O=C(OCC(=O)N1CCN(c2ccccc2)CC1)c1cccc(Cl)c1	1.1	-6	1.1	14	0	0	.
CCCc1c(O)nc(SCC(=O)O)[nH]c1=O	1	5	1	10	1	0	.
CCOC(=O)C1=C(N)N(c2ccccc2Oc2ccccc2)C(=O)C1	1	5	1	0	-5	2	.
N#C/C(=C(\O)Cc1ccccc1)c1nc2ccccc2[nH]1	1.1	-5	1.1	2	-4	0	.
Nc1c(C(=O)N/N=C/c2cccnc2)oc2nc(-c3ccco3)cc(-c3ccco3)c12	.	17*	.	.	9	.	4
COc1ccccc1N1CCN(C(=O)CSc2nnc3c4ccccc4nc(Cc4ccccc4)n23)CC1	0.9	4	1	-23	-12	0	.
O=C(CN(CC1CCCO1)C(=O)CCC(=O)Nc1nccs1)NCc1ccccc1 (stereo not given)	1.1	-2	1.1	0	3	1	.
Cc1[nH][nH]c(=O)c1C(c1c(C)[nH][nH]c1=O)c1cn(Cc2ccccc2Cl)c2ccccc12	0.7	20*	0.5	16	-7	1	20*
O=C(c1ccc(Cl)cc1)[C@@H]1[C@@H]2C(=O)N(c3ccccc3)C(=O)[C@@H]2C2c3ccccc3C=NN21 (stereo not given in full)	0.9	9	0.9	7	-13	0	.
CCCCn1c(NC(C)=O)c(C#N)c2nc3ccccc3nc21	0.8	30*	0.4	43	6	2	4
O=C(NCCCO)Nc1ccc2nc(-c3ccco3)c(-c3ccco3)nc2c1	1.1	25*	1.3	29	-7	1	23*
Cc1[nH][nH]c(=O)c1C(c1ccc(-c2ccccc2C(=O)O)o1)c1c(C)[nH][nH]c1=O	1	22*	1	33	-2	0	24*
CCCCCC/C=C/c1ccc(OC)c([C@H]2[C@H]3C=CC[C@@H](C)[C@@H]3C(=O)N2Cc2ccccc2)c1	.	.	.	.	6	.	.
Cn1cccc1CC(=O)NNC(=O)Nc1ccc(Cl)cc1	1	19*	0.9	6	4	0	7
COC(=O)c1c(-c2ccccc2)csc1N1C(=O)Nc2ccccc2N1O	1	15*	0.8	3	-7	0	23*
O=c1[nH]c(/C(Cl)=C/c2cc(Cl)ccc2O)nc2cc(Cl)ccc12	0.9	29*	1	-22	9	0	42*
CC1CCN(C(=O)c2ccc(NS(=O)(=O)c3cccc4cccnc34)cc2)CC1	.	0	.	.	-11	.	.
